Laboratory results from ChEMBL document CHEMBL3616382, “Catechols and 3-hydroxypyridones as inhibitors of the DNA repair complex ERCC1-XPF” (Bioorg Med Chem Lett, 2015).

Legend:
[1] = target: T1, DNA excision repair protein ERCC-1/DNA repair endonuclease XPF (Homo sapiens, UniProt P07992+Q92889); experiment: Inhibition of ERCC1-XPF (unknown origin) by high-throughput fluorescence based in-vitro endonuclease assay; assay type: protein-complex assay
T1 sequence (P07992 whole entry): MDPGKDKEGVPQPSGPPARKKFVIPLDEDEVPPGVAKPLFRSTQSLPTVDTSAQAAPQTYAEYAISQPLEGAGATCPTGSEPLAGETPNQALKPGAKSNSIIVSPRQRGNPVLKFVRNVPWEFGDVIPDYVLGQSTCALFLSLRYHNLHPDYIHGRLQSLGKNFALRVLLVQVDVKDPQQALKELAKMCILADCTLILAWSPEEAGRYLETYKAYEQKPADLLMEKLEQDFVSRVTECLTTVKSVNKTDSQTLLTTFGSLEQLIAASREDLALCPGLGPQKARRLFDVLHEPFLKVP
T1 sequence (Q92889 whole entry): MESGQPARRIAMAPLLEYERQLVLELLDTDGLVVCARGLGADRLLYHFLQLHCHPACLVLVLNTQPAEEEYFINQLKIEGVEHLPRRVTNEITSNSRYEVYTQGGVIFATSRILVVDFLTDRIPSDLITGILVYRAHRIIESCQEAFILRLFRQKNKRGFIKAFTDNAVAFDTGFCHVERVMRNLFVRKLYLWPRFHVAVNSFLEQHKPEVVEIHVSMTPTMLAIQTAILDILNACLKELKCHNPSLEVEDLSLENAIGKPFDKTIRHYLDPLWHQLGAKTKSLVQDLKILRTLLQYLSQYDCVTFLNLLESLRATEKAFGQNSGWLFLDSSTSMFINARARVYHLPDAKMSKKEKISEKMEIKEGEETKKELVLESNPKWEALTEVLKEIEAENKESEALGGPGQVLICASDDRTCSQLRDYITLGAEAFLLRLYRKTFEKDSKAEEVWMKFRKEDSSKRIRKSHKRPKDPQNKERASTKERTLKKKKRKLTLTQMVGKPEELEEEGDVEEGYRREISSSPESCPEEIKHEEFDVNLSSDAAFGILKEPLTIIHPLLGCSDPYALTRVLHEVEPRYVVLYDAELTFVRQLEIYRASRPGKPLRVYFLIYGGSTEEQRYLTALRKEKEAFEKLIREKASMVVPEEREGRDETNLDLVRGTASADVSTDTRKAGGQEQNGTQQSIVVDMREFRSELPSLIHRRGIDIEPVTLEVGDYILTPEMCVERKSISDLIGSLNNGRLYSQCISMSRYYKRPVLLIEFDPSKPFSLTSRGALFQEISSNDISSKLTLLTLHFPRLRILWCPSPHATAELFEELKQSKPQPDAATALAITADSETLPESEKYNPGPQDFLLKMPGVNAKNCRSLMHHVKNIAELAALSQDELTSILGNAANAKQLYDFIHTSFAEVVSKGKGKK

Deoxyribonuclease-1 = target: T2, Deoxyribonuclease-1 (Homo sapiens, UniProt P24855); experiment: Inhibition of DNAse1 (unknown origin)
T2 sequence (P24855 whole entry): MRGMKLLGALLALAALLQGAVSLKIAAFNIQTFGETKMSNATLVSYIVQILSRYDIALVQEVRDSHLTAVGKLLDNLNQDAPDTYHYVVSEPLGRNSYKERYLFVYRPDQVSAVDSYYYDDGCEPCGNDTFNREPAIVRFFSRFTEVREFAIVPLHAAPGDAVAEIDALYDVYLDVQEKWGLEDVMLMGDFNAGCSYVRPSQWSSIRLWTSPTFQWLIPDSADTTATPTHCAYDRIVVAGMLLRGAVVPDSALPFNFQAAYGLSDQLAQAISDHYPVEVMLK

Flap endonuclease 1 = Flap endonuclease 1 (Homo sapiens, UniProt P39748); experiment: Inhibition of FEN1 (unknown origin)
Sequence of Flap endonuclease 1 (P39748 whole entry): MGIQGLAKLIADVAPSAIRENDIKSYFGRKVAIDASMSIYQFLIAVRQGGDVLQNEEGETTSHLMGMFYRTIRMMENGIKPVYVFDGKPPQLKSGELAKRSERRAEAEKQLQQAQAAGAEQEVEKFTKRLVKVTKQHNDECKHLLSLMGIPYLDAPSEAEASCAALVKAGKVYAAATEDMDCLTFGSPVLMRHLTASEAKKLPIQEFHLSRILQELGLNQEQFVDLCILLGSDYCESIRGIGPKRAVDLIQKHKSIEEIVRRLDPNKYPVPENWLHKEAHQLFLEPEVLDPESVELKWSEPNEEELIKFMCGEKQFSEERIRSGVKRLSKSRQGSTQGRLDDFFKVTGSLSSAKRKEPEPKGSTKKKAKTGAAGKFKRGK

[2] = Half life in human liver microsomes; assay type: ADME
HepG2 = experiment: Cytotoxicity against human HepG2 cells; assay type: cell-based
How it was run: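 Hep-G2 cells exposed to compound at concentrations up to 10 μM; toxicity assessed.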

[3] = target: T1, DNA excision repair protein ERCC-1/DNA repair endonuclease XPF; experiment: Binding affinity to ERCC1-XPF (unknown origin) by SPR assay; assay type: protein-complex assay
[4] = Half life in mouse liver microsomes; assay type: ADME
[5] = Lipophilicity, log D of the compound; assay type: physicochemical; conditions: octanol/water
[6] = Apparent permeability by PAMPA method; assay type: physicochemical

| Structure (SMILES) | IC50 [1] [µM] | IC50 (Deoxyribonuclease-1) [µM] | IC50 (Flap endonuclease 1) [µM] | other results |
| --- | --- | --- | --- | --- |
| O=c1[nH]cc(-c2ccc(F)c(Cl)c2)cc1O | 13.1 | > 100 | > 100 | – |
| O=C(NCc1ccc(O)c(O)c1)C1CCCC1 | 24.6 | > 100 | > 100 | – |
| Cn1cc(-c2ccc(F)cc2)cc(O)c1=O | > 100 | – | – | – |
| O=c1[nH]cc(-c2ccc(F)cc2)cc1O | 8.7 | > 100 | > 100 | half-life [2]: > 6.67 h; Activity (HepG2): > 10 µM; Kd [3]: 3.5 µM; half-life [4]: > 6.67 h; logD [5]: 2; Papp [6]: 4.4 ×10⁻⁶ cm/s |
| Cn1ncc2ccc(-c3c[nH]c(=O)c(O)c3)cc21 | 14.6 | > 100 | > 100 | – |
| O=C(Cc1ccc(Cl)cc1Cl)NCc1ccc(O)c(O)c1Cl | 1.6 | > 100 | > 100 | – |
| O=c1[nH]ccc(-c2ccc(F)cc2)c1O | > 100 | – | – | – |
| O=C(Cc1ccc(Cl)cc1Cl)N1CCc2cc(O)c(O)cc2C1 | 1 | > 100 | > 100 | – |
| O=C(CC1CCCCC1)NCc1ccc(O)c(O)c1 | 1.4 | > 100 | > 100 | – |

Second part, led by results:

| IC50 [1] [µM] | IC50 (Deoxyribonuclease-1) [µM] | IC50 (Flap endonuclease 1) [µM] | Structure (SMILES) | other results |
| --- | --- | --- | --- | --- |
| 4 | – | – | N#Cc1cccc(CC(=O)NCc2ccc(O)c(O)c2)c1 | – |
| 0.74 | > 100 | > 100 | O=C(Cc1ccc(O)c(O)c1)NCc1ccc(Cl)cc1Cl | – |
| 24 | – | – | CC(C)C(=O)NCc1ccc(O)c(O)c1 | – |
| 12.1 | > 100 | > 100 | O=C(COc1ccccc1)NCc1ccc(O)c(O)c1 | – |
| 1.6 | > 100 | > 100 | O=C(CNc1ccccc1)Nc1ccc(O)c(O)c1 | – |
| 7.9 | > 100 | > 100 | O=C(Cc1ccc(N2CCOCC2)cc1)NCc1ccc(O)c(O)c1 | – |
| 24.5 | > 100 | > 100 | O=C(NCc1ccc(O)c(O)c1)c1ccccc1 | – |
| 12.2 | > 100 | > 100 | Oc1ccc(Cc2nc(-c3ccc(Cl)cc3)no2)cc1O | – |
| 15.2 | > 100 | > 100 | O=C(CNc1ccccc1)NCCc1ccc(O)c(O)c1 | – |
| 33 | > 100 | > 100 | Cc1cccc(NCC(=O)N/N=C/c2cc(Br)c(O)c(O)c2Br)c1 | – |
| 0.8 | > 100 | > 100 | CN(Cc1ccc(O)c(O)c1)C(=O)Cc1ccc(Cl)cc1Cl | – |
| 0.8 | > 100 | > 100 | O=C(Cc1ccccc1Cl)NCc1ccc(O)c(O)c1 | – |
